Most compounds without a hit are left out; they make up all but 1.7% or so of the library.
NTR1 ag: agonists of human NTR1, primary screen, imaging, U2OS cells, beta-arrestin-GFP, high content. Neurotensin receptor type 1 (Homo sapiens), P30989. NTR1-U2OS beta-arrestin-GFP spot imaging, agonist mode. activation, % at 20 µM. 330,000 tested, 0.17% active. AID 493036, 2011;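 active means activation at or above 40% of the spot to cytoplasm intensity ratio, with at least 20 cells analyzed; inconclusive means wells under 20 cells, flagged as cytotoxic or low count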
Vif imaging: HIV Vif self-association inhibitors, primary screen, imaging, HEK293T, single point; inhibition, % at 7.49 µM; HEK293T cells, Vif self-association by quenched fluorescence, 24 h; 340,000 tested, 0.35% active; in the data active means inhibition above about 50%, passing the limit was not always enough; inconclusive means no clear call, values can overlap the other calls; inactive means below about 31%
V-ATPase pHluor: regulators of yeast V-ATPase proton pumping, primary screen, pHLuorin cytosolic pH fluorescence; S. cerevisiae; response, % at 10 µM; 350,000 tested, 0.37% active; in the data active means response mostly above about 7.3%, no sharp cut-off; inactive means mostly below about 5.4%; further: actives read high
SR-BI HDL uptake: inhibitors of SR-BI mediated HDL lipid uptake, primary screen, ldlA[mSR-BI] cells, fluorescence, single point; inhibition, % at 12.5 µM; ldlA[mSR-BI] CHO cells, DiI-HDL uptake fluorescence, 3 h; Scavenger receptor class B member 1 (Mus musculus), Q61009; 320,000 tested, 0.96% active;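 active means mean replicate inhibition of at least 70% and a set share of replicates each scoring 70 or more; inconclusive means meets just one of the two criteria; inactive means fails both criteria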
Target sequence (Q61009 whole entry, looked up): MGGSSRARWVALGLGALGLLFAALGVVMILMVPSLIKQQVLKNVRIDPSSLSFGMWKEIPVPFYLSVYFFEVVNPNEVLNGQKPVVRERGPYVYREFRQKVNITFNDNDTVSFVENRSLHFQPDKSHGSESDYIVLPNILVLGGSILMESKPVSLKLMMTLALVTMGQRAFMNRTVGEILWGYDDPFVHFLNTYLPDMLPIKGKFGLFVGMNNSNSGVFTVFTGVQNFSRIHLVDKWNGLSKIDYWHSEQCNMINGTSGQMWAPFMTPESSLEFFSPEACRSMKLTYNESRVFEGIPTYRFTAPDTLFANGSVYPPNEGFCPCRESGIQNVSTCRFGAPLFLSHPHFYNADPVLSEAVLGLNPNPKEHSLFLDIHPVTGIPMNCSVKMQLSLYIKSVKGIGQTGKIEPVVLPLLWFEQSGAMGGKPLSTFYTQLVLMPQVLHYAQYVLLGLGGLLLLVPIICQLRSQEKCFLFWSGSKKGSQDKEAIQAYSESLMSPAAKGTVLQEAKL
SR-BI DiI-HDL act: activators of SR-BI mediated DiI-HDL uptake, primary screen, ldlA[mSR-BI] CHO cells, DiI fluorescence. 320,000 tested, 0.096% active. 3 h; 100 = double the neutral-control signal. activation, % at 12.5 µM;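 active means mean replicate activation of at least 60% and every replicate at or above 60%; inconclusive means mean or all-replicate condition met, but not both; inactive means mean below 60% and not all replicates reaching 60%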
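material = CHO ldlA[mSR-BI] cells | medium = Ham's F12 with 0.5% BSA, HEPES 25 mM, pH 7.4 | reagent = fluorescent DiI-HDL, 10 µg/mL final | compound dosing = single-point compound dose | incubation = 3 h, 37 °C | measured by = bottom-read fluorescence, 550/595 nm | measure = HDL uptake via cellular fluorescence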
CaV13 FRET inh: Disruptors of the CACNA1D IQ motif to Ca2+-dependent inactivation inhibitor domain association, primary screening, Förster resonance energy transfer in intact living …. 340,000 tested, 0.098% active. HEK cells, CFP/YFP FRET ICDI-IQ, plate reader, 10 min; percent FRET-ratio fall versus neutral wells. inhibition, % at 12.3 µM;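 active means mean replicate inhibition of at least 30% and at least 1% of replicates passing that level; inconclusive means only one of the two criteria is met; inactive means neither criterion is met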
A number is an active result; 0 = inactive; ? = inconclusive; - = no result shown; + = active, no number; ! = a repeat was not active.

SMILES | NTR1 ag | Vif imaging | V-ATPase pHluor | SR-BI HDL uptake | SR-BI DiI-HDL act | CaV13 FRET inh
N#CCc1c(C#N)c(N)nc(N2CCCC(CO)C2)c1C#N (stereo not given) | 0 | 0 | 0 | 0 | 0 | 0
C=CCn1c(SCc2ccc(C#N)cc2)nnc1-c1ccc(C)cc1 | 0 | 0 | 0 | 0 | 0 | 0
O=C(NC(=S)NNC(=O)c1ccccc1O)c1cccnc1 | 0 | 0 | 0 | 124 | 0 | 0
CCCc1cc(=O)oc2cc(C)cc(OCC(=O)Nc3cccnc3)c12 | 0 | 0 | 0 | 0 | 0 | 0
C=CCCC(=O)Nc1nc(C)c(-c2csc(Nc3cccc(OC)c3)n2)s1 | 0 | 0 | 0 | 87 | 0 | 0
Cc1cccc(C(=O)Nc2ccc(C(=O)N/N=C/c3ccc4c(c3)OCO4)cc2)c1 | 0 | 0 | 0 | 85 | 0 | 0
c1ccc(C[n+]2cccc3c4ccccc4ccc32)cc1 | 0 | 53 | 0 | 0 | 0 | 0
CC1=NN(Cc2c(C)nn(Cc3ccccc3)c2C)C(C)(C)C1 | 0 | 0 | 0 | 0 | 0 | 0
C[C@]12CCC(=O)CC1=CCC1C3CC=C(C#N)[C@@]3(C)CC[C@@]12O (stereo not given in full) | 0 | 0 | 71 | 0 | 0 | 0
O=C1/C(=C/c2cccc([N+](=O)[O-])c2)CCc2ccccc21 | 0 | 136.2 | 0 | 0 | 0 | 0
COC(=O)[C@]12C[C@H](CC(=O)N3CCSCC3)C(=O)N(CCC3=CCCCC3)C1=C[C@H](C(C)(C)C)O[C@@H]2C | - | - | - | - | - | 0
Cc1cc(C(F)(F)F)n2nc(-c3cnn(C)c3C(F)(F)F)cc2n1 | 0 | 67.6 | 0 | 0 | 0 | 0
COc1ccc(-c2nc(NC(=O)c3ccco3)sc2C)cc1 | - | 0 | 0 | - | - | 0
COc1ccc(S(=O)(=O)Nc2ccc3c(c2)OCCO3)cc1OC | 0 | 0 | 0 | 0 | 0 | 0
NC(=O)c1ccccc1OCC(=O)NS(=O)(=O)c1ccccc1 | 0 | 56 | 0 | 0 | 0 | 0
CCOC(=O)C1CCCN(CC(=O)Nc2c(C(=O)OC)[nH]c3ccc(Cl)cc23)C1 (stereo not given) | 0 | 61 | 0 | 0 | 0 | 0
Cc1ccc(-c2csc(N/N=C/c3ccco3)n2)cc1 | 0 | 0 | 0 | 0 | 0 | 0
O=C(N/N=C/c1ccccc1)c1ccc(CN2C(=O)c3cccc4cccc2c34)cc1 | 0 | 0 | 0 | 0 | 0 | 0
COc1cc(/C=N/NC(=O)CN2CCOCC2)ccc1OCc1ccccc1 | 0 | 0 | 0 | 0 | 0 | 0
Fc1ccc(-c2n[nH]c(=S)c3ccccc23)cc1 | 0 | 52 | 0 | 0 | 0 | 0
CCOc1ccccc1NC(=O)NC1CCCc2ccccc21 (stereo not given) | 0 | 0 | 0 | 79 | 0 | 0
NC(=O)c1cc(NC(=O)c2ccc(NS(=O)(=O)c3cccs3)cc2)cc(C(N)=O)c1 | 0 | 0 | 0 | 0 | 0 | 0
Cc1cc(=O)oc(C)c1C(=O)Nc1cccc(F)c1 | 0 | 0 | 0 | 0 | 0 | 0
S=C(NC1CC1)N1CCc2ccccc2C1 | 0 | 94.0 | 0 | 0 | 0 | 0
COC1(C)CC2C(CC1OC(=O)c1cc([N+](=O)[O-])cc([N+](=O)[O-])c1)C2(C)C (stereo not given) | 0 | 0 | 0 | 93! | 0 | 0
SMILES | NTR1 ag | Vif imaging | V-ATPase pHluor | SR-BI HDL uptake | SR-BI DiI-HDL act | CaV13 FRET inh
COc1cccc(NC(=O)c2ccc(NS(=O)(=O)c3cccs3)cc2)c1 | 0 | 0 | 0 | 77 | 0 | 0
COc1cc(C2=NC(CO)(CO)CO2)cc(OC)c1OC | 0 | 0 | 0 | 0 | 448 | 0
CCN1CCN(C(CNS(=O)(=O)c2ccc(C)cc2)c2cccnc2)CC1 (stereo not given) | 0 | 53 | 0 | 0 | 0 | 0
COc1ccc(NC(=O)C[C@H]2C(=O)N(c3ccc(OC)cc3)C[C@@H]2C)cc1 | - | 0 | 0 | - | - | 0
Cn1ncc2c(Nc3ccc(Br)cc3)nc(Nc3ccc(Br)cc3)nc21 | 0 | 0 | 0 | 0 | 0 | 0
O=C(/C=C/c1ccc(Cl)cc1)c1ccc([N+](=O)[O-])o1 | 0 | 0 | 12 | 0 | 0 | 0
O=C(Nc1ccc(NC(=O)N2CCN(c3ccccc3O)CC2)cc1)N1CCN(c2ccccc2O)CC1 | 0 | 0 | 0 | 74.1 | 0 | 0
C[C@H]1NC(=O)[C@]2(C)[C@@H](c3ccccc3)[C@H]3COc4ccccc4[C@H]3N2C1=O | - | 0 | 0 | 0 | 0 | 0
CC(C)NC(=O)C(c1ccc(F)cc1)N(C(=O)CCC(=O)Nc1ccccn1)c1cccc(F)c1 (stereo not given) | 0 | 74 | 0 | 0 | 0 | 0
COc1ccc(-c2c(-c3ccsc3)oc3ccc(N4CCOCC4)cc23)cc1 | 0 | 0 | 0 | 75.5 | 0 | 0
O=C(NCc1ccc(F)cc1)C1CC(=O)N(C2CCCCC2)C1 (stereo not given) | 0 | 0 | 0 | 0 | 0 | 0
C/C(CC(=O)Nc1ccc(Cl)c(C(F)(F)F)c1)=N\NC(=O)c1cc2ccccc2cc1O | 0 | 0 | 0 | 112 | 0 | 0
Cc1c(-n2cc(C(=O)c3cc(Cl)ccc3O)cc(C#N)c2=O)c(=O)n(-c2ccccc2)n1C | 0 | - | 0 | 0 | 0 | 0
CC(C)c1ccc(/C=N/n2c(-c3ccccc3)n[nH]c2=S)cc1 | 0 | 0 | 0 | 0 | 0 | 0
COc1ccccc1-c1nc(S(=O)(=O)c2ccc(Cl)cc2)c(N(C)C)o1 | 0 | 52.8 | 0 | 0 | 0 | 0
Nc1nc(-c2ccc(Cl)cc2)nn1C(=O)c1cccnc1 | 0 | - | 20 | 0 | 0 | 0
O=C(Cc1cccc2ccccc12)NC(=S)Nc1cccc(C(=O)O)c1 | 0 | 0 | 0 | 0 | 0 | 0
CCc1nc(SCC(=O)c2ccc3c(c2)OCCO3)c2ccccc2n1 | 0 | 0 | 0 | 0 | 0 | 0
CCNC(=O)CC1SC(=Nc2ccc(C)cc2)NC1=O (stereo not given) | 0 | 0 | 0 | 0 | 0 | 0
Cc1sc(NC(=O)/C=C/c2ccc(C(C)C)cc2)c(C#N)c1C | 0 | 0 | 0 | 78.0 | 0 | 0
Cc1cc(C)c(C(O)c2ncc(-c3ccccc3Cl)[nH]2)c(C)c1 (stereo not given) | - | - | - | - | - | 0
Cc1ccc(NC(=O)c2cccc(C(=O)Nc3ccc(C)c(C)c3)n2)cc1C | 0 | - | 0 | 74.7 | 0 | 0
O=C(NCC(O)CN1CCOCC1)c1ccc([N+](=O)[O-])cc1 (stereo not given) | 0 | 0 | 0 | 0 | 0 | 0
COc1ccc(C2=NC(CO)(CO)CO2)cc1 | 0 | 0 | 0 | 0 | 0 | 0
CC1SCCN1S(=O)(=O)c1ccc2ccccc2c1 (stereo not given) | 0 | - | 0 | 0 | 0 | -
